pEC50: −log10 of the molar value. Calls of active or inactive are those of the source. The rule behind the calls is not given here.
What was measured:
[1] = Cytotoxicity against reconstituted human epidermal cells assessed as cell viability after 72 hrs by MTT assay; type: cell-based
Summary of the method: (§1)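 Epidermis tissues were dosed topically with 50 µL of PBS solutions (extract 1-3%, compound 0.25-1%) in duplicate and kept at 37 °C, 5% CO2 for 24 or 72 h, with medium changed daily. Controls were PBS pH 7.2 and SDS 0.25%. After washing, MTT (0.5 mg/mL) was added for 3 h at 37 °C and OD read at 570 nm. Results are % viability versus PBS-treated epidermis.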

J774.A1 [2] = assay: Antiinflammatory activity against mouse J774A1 macrophages assessed as inhibition of LPS-induced iNOS expression pretreated for 1 hr before LPS challenge and measured after 24 hrs by Western blot analysis; type: functional, cell-based
Summary of the method: (§2)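 J774.A1 cells were given test solutions in PBS (0.01-1 mM) 1 h before and together with LPS (6 × 103 u/mL). After 24 h with LPS, cells were lysed and iNOS protein detected by Western blot with densitometry. Results are % inhibition versus LPS alone, from 3-6 independent experiments in triplicate. One-way ANOVA.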

J774.A1 [3] = assay: Antiinflammatory activity against mouse J774A1 macrophages assessed as inhibition of LPS-induced NO release pretreated for 1 hr before LPS challenge measured after 24 hrs by Griess method; type: functional, cell-based
Summary of the method: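 Nitrite measured in medium by Griess reaction 24 h after LPS (6 × 103 u/mL). J774.A1 cells plated at 1.5 × 106 in P60 plates. Test solutions in PBS (0.01-1 mM) were added 1 h before and again together with LPS. Nitrite was read against a sodium nitrite standard curve in culture medium. Inhibition is given as % versus LPS-only cells. At least 3 independent experiments, 3 replicates each.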

[4] = Cytotoxicity against reconstituted human epidermal cells assessed as cell viability after 24 hrs by MTT assay; type: cell-based; summary of the method: as §1
J774.A1 [5] = assay: Cytotoxicity against mouse J774A1 macrophages grown in monolayers by MTT assay; type: cell-based
Summary of the method: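 Monolayer J774.A1 cells were exposed to test solutions in PBS, 0.01-1 mM for pure compounds and 1-1000 µg/mL for extract. Viability was read by MTT assay and expressed as % of PBS-treated controls. Experiments were repeated at least three times with three or more observations each. ANOVA with Bonferroni.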

J774.A1 [6] = assay: Antiinflammatory activity against mouse J774A1 macrophages assessed as inhibition of LPS-induced iNOS expression at 1 mM treated 1 hr before LPS challenge and measured after 24 hrs by Western blot analysis; type: functional, cell-based; summary of the method: as §2
Homo sapiens [7] = organism: Homo sapiens; assay: Antiinflammatory activity against reconstituted human epidermis model assessed as inhibition of IL1alpha release after 72 hrs by ELISA relative to control; type: functional; conditions: Skin epidermis
Summary of the method: (§3)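 Reconstituted human epidermis (0.63 cm2, differentiated from normal human keratinocytes) received 50 µL of PBS solutions applied topically. Concentrations were 1, 2, 3% for extract and 0.25, 0.5, 1% for pure compound. Tissues were held at 37 °C, 5% CO2, with daily medium change. Underlying medium was collected at 24 or 72 h and IL-1α (pg/mL) quantified by ELISA. Controls were PBS and SDS 0.25%. Three independent experiments.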

Skin epidermis = assay: Effect on morphological changes in reconstituted human epidermis model assessed as induction of tissue degeneration and necrosis after 24 hrs; type: functional
Summary of the method: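 Reconstituted epidermis was dosed topically with PBS solutions at 1-3% (extract) or 0.25-1% (compound), with PBS and SDS 0.25% as controls. After 24 or 72 h, tissues were fixed in 10% formalin, dehydrated through ethanol and toluene, and paraffin-embedded. Sections of 5 µm were stained with H&E and examined by light microscopy at 200×.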

Homo sapiens [8] = organism: Homo sapiens; assay: Antiinflammatory activity against reconstituted human epidermis model assessed as inhibition of IL1alpha release after 24 hrs by ELISA relative to control; type: functional; conditions: Skin epidermis; summary of the method: as §3

O=C(/C=C/c1ccc(O)c(O)c1)O[C@@H]1C2C=CO[C@H](O[C@@H]3O[C@H](CO)[C@@H](O)[C@H](O)[C@H]3O)C2[C@]2(CO)O[C@H]12 (some centres undefined) [VERMINOSIDE]
Activity [1]: Non-toxic | Activity (J774.A1 [2]): Dose-dependent effect | Activity (J774.A1 [3]): Dose-dependent effect | Activity [4]: Non-toxic

C[C@@H]1O[C@@H](O[C@@H]2[C@@H](O)[C@H](OCCc3ccc(O)c(O)c3)O[C@H](CO)[C@H]2OC(=O)/C=C/c2ccc(O)c(O)c2)[C@H](O)[C@H](O)[C@H]1O [ACETOSIDE]
pEC50 (J774.A1 [5]): 3.31 | Activity (J774.A1 [6]): Active

CCCCCCCCCCCCOS(=O)(=O)[O-].[Na+]
Activity (Homo sapiens [7]): 110 pg/mL | Activity (Skin epidermis): Active | Activity (Homo sapiens [8]): 250 pg/mL

Source: ChEMBL document CHEMBL1158826, “Anti-inflammatory activity of verminoside from Kigelia africana and evaluation of cutaneous irritation in cell cultures and reconstituted human epidermis” (J Nat Prod, 2005)
